From ChEMBL document CHEMBL4414557, “Labdanes, Withanolides, and Other Constituents from Physalis nicandroides” (J Nat Prod, 2019) come the findings set out here.

Assay [1] concerns the target Acetylcholinesterase (Electrophorus electricus) (UniProt O42275). The assay is described as follows: Activation of Electrophorus electricus AChE at 100 uM using acetylthiocholine iodide as substrate preincubated for 30 mins followed by substrate addition and measured after 5 mins by Ellman's method relative to control. A general note: In Ellman's method for cholinesterases, released thiocholine reacts with DTNB.

In assay [2] the test system is Saccharomyces cerevisiae. Description: Activation of yeast alpha-glucosidase type 1 at 100 uM using p-Nitrophenyl alpha-D-glucopyranoside as substrate preincubated for 10 mins followed by incubation with substrate for 15 mins and measured after 5 mins by microplate reader analysis relative to control. In outline: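 Yeast α-glucosidase type I (25 μL, 0.2 U mL−1 in PBS) with glutathione (25 μL, 3 mM) in phosphate buffer (67 mM, pH 6.8). Samples were added in DMSO–H2O 1:1 and preincubated 10 min at 37 °C. Then p-nitrophenyl α-D-glucopyranoside (25 μL, 23.2 mM) was added, 15 min at 37 °C with agitation. Stopped with 1 M Na2CO3; A405 read. % vs negative control; triplicate, mean ± SD.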

The target in assay [3] is Acetylcholinesterase (Electrophorus electricus) (UniProt O42275). The assay is described as follows: Inhibition of Electrophorus electricus AChE at 100 uM using acetylthiocholine iodide as substrate preincubated for 30 mins followed by substrate addition and measured after 5 mins by Ellman's method relative to control.
The test system of assay [4] is Saccharomyces cerevisiae. The assay is described as follows: Inhibition of yeast alpha-glucosidase type 1 at 100 uM using p-Nitrophenyl alpha-D-glucopyranoside as substrate preincubated for 10 mins followed by incubation with substrate for 15 mins and measured after 5 mins by microplate reader analysis. In outline: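 Sample in DMSO–H2O 1:1 added to PBS (67 mM, pH 6.8) with glutathione (3 mM in PBS) and enzyme (0.2 U mL−1 in PBS), preincubated 10 min at 37 °C. p-Nitrophenyl α-D-glucopyranoside (23.2 mM in PBS) then added, 15 min at 37 °C with agitation. Stopped with 1 M Na2CO3, read at 405 nm after 5 min. Percent inhibition versus negative control, triplicate. Quercetin positive control.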

A further assay has as its target Acetylcholinesterase (Electrophorus electricus, UniProt O42275). Description: Inhibition of Electrophorus electricus AChE using acetylthiocholine iodide as substrate preincubated for 30 mins followed by substrate addition and measured after 5 mins by Ellman's method.

Activity calls are given as the source filed them. The rule behind the calls is not given here.

Acetylcholinesterase (Electrophorus electricus), sequence (O42275 24-633 limits assumed): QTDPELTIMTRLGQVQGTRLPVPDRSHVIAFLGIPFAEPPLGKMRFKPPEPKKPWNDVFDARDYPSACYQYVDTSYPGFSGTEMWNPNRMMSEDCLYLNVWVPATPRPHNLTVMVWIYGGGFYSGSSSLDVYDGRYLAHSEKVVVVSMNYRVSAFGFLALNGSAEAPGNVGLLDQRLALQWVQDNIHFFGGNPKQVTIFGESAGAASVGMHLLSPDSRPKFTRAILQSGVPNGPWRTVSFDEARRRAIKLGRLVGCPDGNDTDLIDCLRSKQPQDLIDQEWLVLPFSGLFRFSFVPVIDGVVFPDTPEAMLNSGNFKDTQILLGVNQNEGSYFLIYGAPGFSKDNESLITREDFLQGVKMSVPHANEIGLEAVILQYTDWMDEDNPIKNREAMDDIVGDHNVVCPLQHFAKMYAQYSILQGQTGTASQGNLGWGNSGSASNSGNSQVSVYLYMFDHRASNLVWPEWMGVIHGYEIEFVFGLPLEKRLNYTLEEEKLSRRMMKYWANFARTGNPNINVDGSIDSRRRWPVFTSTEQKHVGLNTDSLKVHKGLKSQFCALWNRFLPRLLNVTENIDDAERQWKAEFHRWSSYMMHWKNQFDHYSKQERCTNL
Acetylcholinesterase, sequence (O42275 whole entry): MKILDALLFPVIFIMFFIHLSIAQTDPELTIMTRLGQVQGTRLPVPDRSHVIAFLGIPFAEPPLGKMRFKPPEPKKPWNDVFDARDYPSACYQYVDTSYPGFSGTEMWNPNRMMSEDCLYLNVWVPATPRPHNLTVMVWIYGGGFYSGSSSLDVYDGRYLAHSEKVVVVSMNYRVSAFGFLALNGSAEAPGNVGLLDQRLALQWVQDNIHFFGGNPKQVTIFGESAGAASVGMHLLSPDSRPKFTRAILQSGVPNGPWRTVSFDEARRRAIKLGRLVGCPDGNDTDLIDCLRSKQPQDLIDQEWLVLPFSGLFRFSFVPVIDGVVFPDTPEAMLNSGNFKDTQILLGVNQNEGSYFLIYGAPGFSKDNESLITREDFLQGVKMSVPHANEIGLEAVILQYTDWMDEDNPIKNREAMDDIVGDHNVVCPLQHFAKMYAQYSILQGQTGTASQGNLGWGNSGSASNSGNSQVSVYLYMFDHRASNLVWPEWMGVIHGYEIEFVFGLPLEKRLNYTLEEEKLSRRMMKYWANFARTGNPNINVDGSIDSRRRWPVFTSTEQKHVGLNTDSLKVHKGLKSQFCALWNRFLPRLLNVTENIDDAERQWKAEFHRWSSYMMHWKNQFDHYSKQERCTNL

As to `C=C1CC[C@H]2C(C)(C)CCC[C@]2(C)[C@H]1C[C@H](O[C@@H]1O[C@H](CO)[C@@H](O)[C@H](O)[C@H]1O)/C(C)=C/COC(=O)CC(C)C`, the Activity fell in the range of 6.7 to 96% in assay [1] and 1.1 to 29.4% in the assay on Saccharomyces cerevisiae [2].
`C=C(CC[C@@H]1[C@@]2(C)CCCC(C)(C)[C@@H]2CC[C@@]1(C)O)[C@H](O)CO`: the Activity was in the range of 6.7 to 96% in assay [1] and 1.1 to 29.4% with Saccharomyces cerevisiae [2].
For `C=C1CC[C@H]2C(C)(C)CCC[C@]2(C)[C@H]1CC(=O)/C(C)=C/CO`, in that order: 6.7 to 96% and 1.1 to 29.4%.
`C=C(CC[C@@H]1[C@@]2(C)CCCC(C)(C)[C@@H]2CC[C@@]1(C)O)[C@@H](O)CO`: the Activity in assay [1] is 6.7 to 96%; with Saccharomyces cerevisiae [2] it was 1.1 to 29.4%.
The matching figures for `C=C1CC[C@H]2C(C)(C)CCC[C@]2(C)[C@H]1C[C@H](O)/C(C)=C/CO`: 6.7 to 96% and 1.1 to 29.4%.
Regarding `C=C(C)C(C)(O)CC[C@@H](C)[C@H]1CC[C@H]2[C@@H]3CC=C4C[C@@H](O)CC[C@]4(C)[C@H]3CC[C@]12C` (stereo partly drawn), in assay [3], the inhibition (commonly the percentage by which the read-out fell short of the control) was 24%. For the same compound, the inhibition entry in the assay on Saccharomyces cerevisiae [4] was “Active”.
The compound `CO[C@@H]1CC(=O)[C@]2(C)[C@H]3CC[C@]4(C)[C@@H]([C@@](C)(O)[C@H]5CC(C)=C(C)C(=O)O5)C[C@H](OC(C)=O)[C@]4(O)[C@@H]3C[C@H]3O[C@]32C1` yielded an Activity in assay [1] of 6.7 to 96%. Also, the inhibition entry in the assay on Saccharomyces cerevisiae [4] was “Active”.
On to `C=C1CC[C@H]2C(C)(C)CCC[C@]2(C)[C@H]1C[C@H](O[C@@H]1O[C@H](CO)[C@@H](O)[C@H](O)[C@H]1O)/C(C)=C/CO`, for which the Activity lay in the range of 6.7 to 96% in assay [1] and 1.1 to 29.4% with Saccharomyces cerevisiae [2].
With `CC(=O)O[C@H]1C[C@H]([C@@](C)(O)[C@H]2CC(C)=C(C)C(=O)O2)[C@@]2(C)CC[C@H]3[C@@H](C[C@@H](OC(C)=O)[C@@]4(Cl)CC=CC(=O)[C@]34C)[C@@]12O`, the Activity in assay [1] lay in the range of 6.7 to 96%. Besides, the inhibition entry in the assay on Saccharomyces cerevisiae [4] is “Active”.
As for `C/C(=C\CO)CC[C@@H]1[C@@]2(C)CCCC(C)(C)[C@@H]2CC[C@@]1(C)O`, the Activity in assay [1] lay within 6.7 to 96%; in the assay on Saccharomyces cerevisiae [2], 1.1 to 29.4%.
In the case of `C=C1CC[C@H]2C(C)(C)CCC[C@]2(C)[C@H]1CC/C(=C/CO)CO`, in assay [3], the inhibition was 33.9%. The inhibition entry in the assay on Saccharomyces cerevisiae [4] is “Active”.
Take `C=C1CC[C@H]2C(C)(C)CCC[C@]2(C)[C@H]1C[C@@H](O)/C(C)=C/CO`: the Activity in assay [1] is 6.7 to 96%; with Saccharomyces cerevisiae [2], 1.1 to 29.4%.
On to `CC(=O)O[C@H]1C[C@H]([C@@](C)(O)[C@H]2CC(C)=C(C)C(=O)O2)[C@@]2(C)CC[C@H]3[C@@H](C[C@H]4O[C@]45CC=CC(=O)[C@]35C)[C@@]12O`, for which, in assay [1], the Activity is 6.7 to 96%. Further, the inhibition result in the assay with Saccharomyces cerevisiae [4] was “Active”.
For `C=C1CC[C@H]2C(C)(C)CCC[C@]2(C)[C@H]1Cc1occc1C`, the Activity in the assay with Saccharomyces cerevisiae [2] is 1.1 to 29.4%. Further, the IC50 (commonly the concentration at which inhibition is half-maximal) at Acetylcholinesterase came out at 64.4 µM. In assay [3], the inhibition was 57.5%.
As to `CC(=O)O[C@H]1C[C@H]([C@@](C)(O)[C@H]2CC(C)=C(C)C(=O)O2)[C@@]2(C)CC[C@H]3[C@@H](C[C@@H](O)[C@@]4(Cl)CC=CC(=O)[C@]34C)[C@@]12O`, the Activity in assay [1] lay within 6.7 to 96%. Also, in the assay with Saccharomyces cerevisiae [4], the inhibition entry was “Active”.
For `C=C1CC[C@H]2C(C)(C)CCC[C@]2(C)[C@H]1C[C@H](O[C@@H]1O[C@H](COC(C)=O)[C@@H](OC(C)=O)[C@H](OC(C)=O)[C@H]1OC(C)=O)/C(C)=C/COC(=O)CC(C)C`, in that order: 6.7 to 96% and “Active”.
